Measurements as given in ChEMBL document CHEMBL1144716, “Synthesis of 1-/2-substituted-[1,2,3]triazolo[4,5-g]phthalazine-4,9-diones and evaluation of their cytotoxicity and topoisomerase II inhibition” (Bioorg Med Chem, 2008).

Experiments:
HT-1080 = assay: Cytotoxicity against human HT1080 cells after 3 days by SRB assay; type: functional, cell-based; conditions: HT-1080, 72 h
[1] = target: DNA topoisomerase 2-alpha (Homo sapiens, UniProt P11388); assay: Inhibition of human recombinant topoisomerase 2 by decatenation assay
How it was run: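 One unit of human recombinant topo II (the amount that fully decatenates 200 ng kDNA) with 200 ng kinetoplast DNA in 50 mM Tris-HCl pH 8, 120 mM KCl, 10 mM MgCl2, 0.5 mM ATP, 0.5 mM DTT, 30 µg/mL BSA. Drug stocks in DMSO. 10 min at 37 °C, stopped with sarkosyl loading dye. Decatenation read on 1% agarose gel in TBE.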

HL-60 = assay: Cytotoxicity against human HL60 cells after 3 days by SRB assay; type: functional, cell-based; conditions: HL-60, 72 h
SNU-638 = assay: Cytotoxicity against human SNU638 cells after 3 days by SRB assay; type: functional, cell-based; conditions: SNU-638, 72 h
SK-OV-3 = assay: Cytotoxicity against human SKOV3 cells after 3 days by SRB assay; type: functional, cell-based; conditions: SK-OV-3, 72 h
XF498 = assay: Cytotoxicity against human XF498 cells after 3 days by SRB assay; type: functional, cell-based; conditions: XF498, 72 h
HCT-15 = assay: Cytotoxicity against human HCT15 cells after 3 days by SRB assay; type: functional, cell-based; conditions: HCT-15, 72 h
SK-MEL-2 = assay: Cytotoxicity against human SK-MEL-2 cells after 3 days by SRB assay; type: functional, cell-based; conditions: SK-MEL-2, 72 h
A549 = assay: Cytotoxicity against human A549 cells after 3 days by SRB assay; type: functional, cell-based; conditions: A549, 72 h

DNA topoisomerase 2-alpha, sequence (P11388 whole entry): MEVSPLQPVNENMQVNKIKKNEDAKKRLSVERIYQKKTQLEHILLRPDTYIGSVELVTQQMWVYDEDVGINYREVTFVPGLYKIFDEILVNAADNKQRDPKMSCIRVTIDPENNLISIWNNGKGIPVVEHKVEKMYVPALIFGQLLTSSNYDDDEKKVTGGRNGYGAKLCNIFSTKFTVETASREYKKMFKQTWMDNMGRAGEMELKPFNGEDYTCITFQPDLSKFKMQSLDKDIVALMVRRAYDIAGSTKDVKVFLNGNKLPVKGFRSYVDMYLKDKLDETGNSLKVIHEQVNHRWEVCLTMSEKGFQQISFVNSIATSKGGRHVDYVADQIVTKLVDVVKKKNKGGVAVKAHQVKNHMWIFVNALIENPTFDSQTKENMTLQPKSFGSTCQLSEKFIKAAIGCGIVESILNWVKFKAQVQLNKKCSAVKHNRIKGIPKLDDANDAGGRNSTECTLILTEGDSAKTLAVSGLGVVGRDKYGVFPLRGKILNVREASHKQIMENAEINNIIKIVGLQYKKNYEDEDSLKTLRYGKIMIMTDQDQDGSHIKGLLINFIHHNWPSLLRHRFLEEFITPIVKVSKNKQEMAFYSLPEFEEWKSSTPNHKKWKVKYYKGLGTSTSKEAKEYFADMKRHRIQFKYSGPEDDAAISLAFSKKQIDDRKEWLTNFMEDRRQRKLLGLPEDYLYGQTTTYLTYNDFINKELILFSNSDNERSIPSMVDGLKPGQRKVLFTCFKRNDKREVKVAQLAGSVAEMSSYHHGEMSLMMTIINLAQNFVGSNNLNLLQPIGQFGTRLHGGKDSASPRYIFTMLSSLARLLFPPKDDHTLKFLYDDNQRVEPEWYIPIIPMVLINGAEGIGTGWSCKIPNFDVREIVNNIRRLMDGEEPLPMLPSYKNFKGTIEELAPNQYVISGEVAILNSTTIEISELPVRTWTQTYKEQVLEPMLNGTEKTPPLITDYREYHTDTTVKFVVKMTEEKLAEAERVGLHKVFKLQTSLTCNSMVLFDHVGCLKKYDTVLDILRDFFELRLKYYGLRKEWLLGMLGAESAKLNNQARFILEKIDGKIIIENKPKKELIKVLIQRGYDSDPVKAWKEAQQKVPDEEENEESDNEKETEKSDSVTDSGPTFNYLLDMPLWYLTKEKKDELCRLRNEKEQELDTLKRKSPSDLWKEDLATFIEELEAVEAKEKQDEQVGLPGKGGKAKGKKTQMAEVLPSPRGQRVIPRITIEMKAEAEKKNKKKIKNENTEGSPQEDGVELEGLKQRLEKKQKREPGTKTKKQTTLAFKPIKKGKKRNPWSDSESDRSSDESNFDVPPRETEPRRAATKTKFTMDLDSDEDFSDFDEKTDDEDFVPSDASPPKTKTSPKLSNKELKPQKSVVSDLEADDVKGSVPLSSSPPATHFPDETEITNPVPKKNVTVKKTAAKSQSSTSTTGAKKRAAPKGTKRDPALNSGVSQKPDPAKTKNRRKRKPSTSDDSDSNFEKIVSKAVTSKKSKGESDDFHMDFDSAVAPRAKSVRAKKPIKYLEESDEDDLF

Row | Compound | IC50 (HT-1080) [nM] | IC50 [1] [nM] | IC50 (HL-60) [nM] | IC50 (SNU-638) [nM] | IC50 (SK-OV-3) [nM] | IC50 (XF498) [nM] | IC50 (HCT-15) [nM] | IC50 (SK-MEL-2) [nM] | IC50 (A549) [nM]
1 | CCn1nc2c(n1)C(=O)c1cnncc1C2=O | 204 | 61500 | 90 | 46 | 3 | 17 | 18 | 4 | 18
2 | Cn1nnc2c1C(=O)c1cnncc1C2=O | 73 | 39000 | 82 | 241 | 3 | 35 | 103 | 8 | 4
3 | COc1cccc2c1C(=O)c1c(O)c3c(c(O)c1C2=O)C[C@@](O)(C(=O)CO)C[C@@H]3O[C@H]1C[C@H](N)[C@H](O)[C@H](C)O1 [DOXORUBICIN] | 22 |  | 44 | 52 | 41 | 44 | 251 | 19 | 
4 | CCCn1nc2c(n1)C(=O)c1cnncc1C2=O | 33 | 44400 | 157 | 43 | 9 | 18 | 18 | 9 | 19
5 | CC(C)n1nc2c(n1)C(=O)c1cnncc1C2=O | 55 | 54500 | 18 | 11 | 31 | 14 | 14 | 7 | 9
6 | CC(C)n1nnc2c1C(=O)c1cnncc1C2=O | 114 | 33300 | 50 | 57 | 49 | 49 | 33 | 16 | 32
7 | CCCCn1nc2c(n1)C(=O)c1cnncc1C2=O | 30 | 64800 | 151 | 50 | 17 | 19 | 18 | 15 | 18
8 | O=C1c2cnncc2C(=O)c2[nH]nnc21 | > 5000 | 52800 | > 5000 | > 5000 | 7640 | > 10000 | > 10000 | > 10000 | 9020
9 | CCCn1nnc2c1C(=O)c1cnncc1C2=O | 75 | 49000 | 83 | 212 | 14 | 85 | 176 | 20 | 26
10 | CCCCn1nnc2c1C(=O)c1cnncc1C2=O | 99 | 43200 | 89 | 155 | 21 | 181 | 177 | 23 | 81
11 | CCn1nnc2c1C(=O)c1cnncc1C2=O | 68 | 55600 | 56 | 126 | 3 | 34 | 39 | 8 | 6
12 | CC(C)Cn1nnc2c1C(=O)c1cnncc1C2=O | 77 | 29800 | 75 | 69 | 190 | 140 | 110 | 66 | 110
13 | Cn1nc2c(n1)C(=O)c1cnncc1C2=O | 7.8 | 55600 | 124 | 54 | 0.4 | 4 | 20 | 2 | 2
14 | COc1ccc(Cn2nnc3c2C(=O)c2cnncc2C3=O)cc1 | 330 | 28600 | 130 | 257 | 12 | 118 | 59 | 41 | 54
15 | COc1cc([C@@H]2c3cc4c(cc3[C@@H](O[C@@H]3O[C@@H]5CO[C@@H](C)O[C@H]5[C@H](O)[C@H]3O)[C@H]3COC(=O)[C@H]23)OCO4)cc(OC)c1O [ETOPOSIDE] | 250 |  | 370 | 230 | 4280 | 3480 | 2800 | 5720 | 1160
16 | CC(C)Cn1nc2c(n1)C(=O)c1cnncc1C2=O | 85 | 19400 | 38 | 14 | 43 | 19 | 29 | 15 | 19
